In ChEMBL document CHEMBL2203085, “Modification of a promiscuous inhibitor shifts the inhibition from γ-secretase to FLT-3” (Bioorg Med Chem Lett, 2012):
Blank lines part the entries; values can stand above or below the compound they belong to.

What was measured:
[1] = molecular target: Serine/threonine-protein kinase PLK1 (Homo sapiens) (UniProt P53350); assay: Inhibition of human recombinant PLK1 using Ulight-FLGFTYVAP as substrate assessed as residual activity at 1 uM after 60 mins relative to staurosporine
Outline: (§1)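 Part of a 50-kinase panel screen at a single concentration. Residual activity is given as percent of control specific activity, calculated as (measured specific activity/control specific activity) × 100, with staurosporine as the control. The kinase-specific details are in the supplementary data.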

[2] = molecular target: Aurora kinase A (Homo sapiens) (UniProt O14965); assay: Inhibition of human recombinant Aurora A expressed in Sf21 cells using Ulight-RRRSLLE as substrate assessed as residual activity at 1 uM after 15 mins relative to staurosporine; outline: as §1
[3] = molecular target: RAC-alpha serine/threonine-protein kinase (Homo sapiens) (UniProt P31749); assay: Inhibition of human recombinant AKT1 expressed in insect cells using CKRREILSRRPSYRK as substrate assessed as residual activity at 1 uM after 60 mins relative to staurosporine; outline: as §1
Homo sapiens = species on record: Homo sapiens; assay: Inhibition of human recombinant PKA expressed in Escherichia coli using Ulight-RRRSLLE as substrate assessed as residual activity at 1 uM after 10 mins relative to staurosporine; outline: as §1
[4] = molecular target: Fibroblast growth factor receptor 2 (Homo sapiens) (UniProt P21802); assay: Inhibition of human recombinant FGFR2 using Ulight-CAGAGAIETDKEYYTVKD as substrate assessed as residual activity at 1 uM after 15 mins relative to staurosporine; outline: as §1
Danio rerio = species on record: Danio rerio; assay: Toxicity against zebra fish embryo assessed as developmental delay at 20 uM incubated from 4 hrs to 48 hrs post fertilization by microscopic analysis; format: organism-based; conditions: zebrafish, in vivo
Outline: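 Zebrafish embryos were collected and kept in E2 medium at 28 °C. Compound was added at 4–5 hpf at 5 or 20 µM alongside untreated controls. Phenotypes were compared with controls at 48 hpf.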

[5] = molecular target: Serine/threonine-protein kinase Sgk1 (Homo sapiens) (UniProt O00141); assay: Inhibition of human recombinant SGK1 using Ulight-RRRSLLE as substrate assessed as residual activity at 1 uM after 30 mins relative to staurosporine; outline: as §1
[6] = molecular target: Cyclin-dependent kinase 2/cyclin A (Homo sapiens) (UniProt P24941+P20248+P78396); assay: Inhibition of human recombinant CDK2/cyclin A using Ulight-CFFKNIVTPRTPPPSQGK-amide as substrate assessed as residual activity at 1 uM after 30 mins relative to staurosporine; format: protein-complex assay; outline: as §1
[7] = molecular target: Hepatocyte growth factor receptor (Homo sapiens) (UniProt P08581); assay: Inhibition of human recombinant cMET expressed in insect cells using Ulight-CAGAGAIETDKEYYTVKD as substrate assessed as residual activity at 1 uM after 60 mins relative to staurosporine
Outline: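 Single-point kinase-panel screen at 1 µM test concentration. Specific activity was measured and expressed as percent of the staurosporine control, calculated as (measured specific activity / control specific activity) × 100.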

[8] = molecular target: Protein kinase C beta type (Homo sapiens) (UniProt P05771); assay: Inhibition of human recombinant PKCbeta2 using CKRREILSRRPSYRK as substrate assessed as residual activity at 1 uM after 15 mins relative to staurosporine; outline: as §1
[9] = molecular target: Glycogen synthase kinase-3 alpha (Homo sapiens) (UniProt P49840); assay: Inhibition of human recombinant GSK3alpha using Ulight-CFFKNIVTPRTPPPSQGK-amide as substrate assessed as residual activity at 1 uM after 60 mins relative to staurosporine; outline: as §1
[10] = molecular target: Serine/threonine-protein kinase Nek2 (Homo sapiens) (UniProt P51955); assay: Inhibition of human recombinant NEK2 expressed in insect cells using Ulight-FLGFTYVAP as substrate assessed as residual activity at 1 uM after 60 mins relative to staurosporine; outline: as §1
[11] = molecular target: Ephrin type-B receptor 4 (Homo sapiens) (UniProt P54760); assay: Inhibition of human recombinant EPHB4 expressed in insect cells using Ulight-TK peptide as substrate assessed as residual activity at 1 uM after 90 mins relative to staurosporine; outline: as §1
[12] = molecular target: Serine/threonine-protein kinase MARK1 (Homo sapiens) (UniProt Q9P0L2); assay: Inhibition of human recombinant MARK1 using Ulight-RRRSLLE as substrate assessed as residual activity at 1 uM after 30 mins relative to staurosporine; outline: as §1
[13] = molecular target: Serine/threonine-protein kinase 26 (Homo sapiens) (UniProt Q9P289); assay: Inhibition of human recombinant MST4 using Ulight-TM- PKC as substrate assessed as residual activity at 1 uM after 30 mins relative to staurosporine; outline: as §1
[14] = molecular target: Dual specificity mitogen-activated protein kinase kinase 6 (Homo sapiens) (UniProt P52564); assay: Inhibition of human recombinant MKK6 using inactive p38alpha as substrate assessed as residual activity at 1 uM after 10 mins relative to staurosporine; outline: as §1
[15] = molecular target: Fibroblast growth factor receptor 3 (Homo sapiens) (UniProt P22607); assay: Inhibition of human recombinant FGFR3 using Ulight-CAGAGAIETDKEYYTVKD as substrate assessed as residual activity at 1 uM after 90 mins relative to staurosporine; outline: as §1
[16] = molecular target: Serine/threonine-protein kinase Chk1 (Homo sapiens) (UniProt O14757); assay: Inhibition of human recombinant CHK1 expressed in insect cells using CKRREILSRRPSYRK as substrate assessed as residual activity at 1 uM after 30 mins relative to staurosporine; outline: as §1
Gamma-secretase = assay: Inhibition of gamma secretase in human H4 cells expressing APP695 assessed as inhibition of Abeta42 production after 20 to 24 hrs by liquid phase electrochemiluminescence assay; format: cell-based
Outline: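 Aβ42 generation in H4 APP#9 cells was quantified by a previously described liquid-phase electrochemiluminescence (LPECL) assay of the Aβ42 isoform as the read-out of γ-secretase inhibition.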

[17] = molecular target: Tyrosine-protein kinase JAK3 (Homo sapiens) (UniProt P52333); assay: Inhibition of human recombinant JAK3 using Ulight-CAGAGAIETDKEYYTVKD as substrate assessed as residual activity at 1 uM after 60 mins relative to staurosporine; outline: as §1
[18] = molecular target: 3-phosphoinositide-dependent protein kinase 1 (Homo sapiens) (UniProt O15530); assay: Inhibition of human recombinant PDK1 expressed in insect cells using Ulight-FLGFTYVAP as substrate assessed as residual activity at 1 uM after 90 mins relative to staurosporine; outline: as §1
[19] = molecular target: Mitogen-activated protein kinase 1 (Homo sapiens) (UniProt P28482); assay: Inhibition of human recombinant ERK2 expressed in Escherichia coli using Ulight-CFFKNIVTPRTPPPSQGK-amide as substrate assessed as residual activity at 1 uM after 15 mins relative to staurosporine; outline: as §1
H4 [20] = assay: Selectivity ratio of IC50 for gamma secretase in human H4 cells to IC50 for human recombinant FLT3; format: cell-based
[21] = molecular target: Epidermal growth factor receptor (Homo sapiens) (UniProt P00533); assay: Inhibition of human recombinant EGFR expressed in insect cells using Ulight-CAGAGAIETDKEYYTVKD as substrate assessed as residual activity at 1 uM after 15 mins relative to staurosporine; outline: as §1
[22] = molecular target: Glycogen synthase kinase-3 beta (Homo sapiens) (UniProt P49841); assay: Inhibition of human recombinant GSK3beta using Ulight-CFFKNIVTPRTPPPSQGK-amide as substrate assessed as residual activity at 1 uM after 90 mins relative to staurosporine; outline: as §1
[23] = molecular target: Serine/threonine-protein kinase PAK 4 (Homo sapiens) (UniProt O96013); assay: Inhibition of human recombinant PAK4 expressed in insect cells using Ulight-RRRSLLE as substrate assessed as residual activity at 1 uM after 30 mins relative to staurosporine; outline: as §1
[24] = molecular target: Receptor-type tyrosine-protein kinase FLT3 (Homo sapiens) (UniProt P36888); assay: Inhibition of human recombinant FLT3 expressed in insect cells using Ulight-CAGAGAIETDKEYYTVKD as substrate assessed as residual activity at 1 uM after 90 mins relative to staurosporine; outline: as §1
[25] = molecular target: Inhibitor of nuclear factor kappa-B kinase subunit alpha (Homo sapiens) (UniProt O15111); assay: Inhibition of human recombinant IKKalpha expressed in Sf21 cells using + Ulight-IkappaB-alpha as substrate assessed as residual activity at 1 uM after 30 mins relative to staurosporine; outline: as §1
H4 [26] = assay: Cytotoxicity against human H4 cells at 10 uM; format: cell-based; conditions: h4, 10 µM
Outline: (§2)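 H4 APP#9 cells were used for cell-based toxicity testing, and toxicity was scored as yes or no at each concentration tested.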

H4 [27] = assay: Cytotoxicity against human H4 cells at 40 uM; format: cell-based; conditions: h4, 40 µM; outline: as §2
H4 [28] = assay: Cytotoxicity against human H4 cells at 80 uM; format: cell-based; conditions: h4, 80 µM; outline: as §2
H4 [29] = assay: Cytotoxicity against human H4 cells at 20 uM; format: cell-based; conditions: h4, 20 µM; outline: as §2
H4 [30] = assay: Cytotoxicity against human H4 cells at 160 uM; format: cell-based; conditions: h4, 160 µM; outline: as §2

Sequence of RAC-alpha serine/threonine-protein kinase (Homo sapiens) (P31749 whole entry): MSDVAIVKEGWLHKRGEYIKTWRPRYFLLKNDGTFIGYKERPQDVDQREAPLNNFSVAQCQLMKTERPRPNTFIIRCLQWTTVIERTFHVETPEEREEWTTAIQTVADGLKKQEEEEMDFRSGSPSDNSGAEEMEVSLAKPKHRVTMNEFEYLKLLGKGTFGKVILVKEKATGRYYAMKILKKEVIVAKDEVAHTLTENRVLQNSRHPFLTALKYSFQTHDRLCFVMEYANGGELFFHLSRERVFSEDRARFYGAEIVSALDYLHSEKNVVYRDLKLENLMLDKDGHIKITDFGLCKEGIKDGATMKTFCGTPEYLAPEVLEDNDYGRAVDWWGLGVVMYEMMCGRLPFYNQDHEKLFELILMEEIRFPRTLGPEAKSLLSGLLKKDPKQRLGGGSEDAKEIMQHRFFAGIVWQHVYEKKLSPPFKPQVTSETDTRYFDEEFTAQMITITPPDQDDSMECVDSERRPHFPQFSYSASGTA
Sequence of Serine/threonine-protein kinase 26 (Homo sapiens) (Q9P289 2-416 limits assumed): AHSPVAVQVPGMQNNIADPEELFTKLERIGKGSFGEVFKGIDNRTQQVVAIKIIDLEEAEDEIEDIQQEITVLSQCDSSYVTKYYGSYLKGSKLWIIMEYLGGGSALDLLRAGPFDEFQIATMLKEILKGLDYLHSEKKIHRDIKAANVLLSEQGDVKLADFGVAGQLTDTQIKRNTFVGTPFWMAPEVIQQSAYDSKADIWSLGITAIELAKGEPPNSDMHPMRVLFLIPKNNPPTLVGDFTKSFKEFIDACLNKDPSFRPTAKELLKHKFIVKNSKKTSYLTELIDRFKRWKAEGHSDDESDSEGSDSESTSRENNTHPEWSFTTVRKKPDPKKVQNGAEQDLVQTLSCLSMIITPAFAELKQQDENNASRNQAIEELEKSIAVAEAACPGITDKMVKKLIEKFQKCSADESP
Sequence of Serine/threonine-protein kinase Nek2 (Homo sapiens) (P51955 whole entry): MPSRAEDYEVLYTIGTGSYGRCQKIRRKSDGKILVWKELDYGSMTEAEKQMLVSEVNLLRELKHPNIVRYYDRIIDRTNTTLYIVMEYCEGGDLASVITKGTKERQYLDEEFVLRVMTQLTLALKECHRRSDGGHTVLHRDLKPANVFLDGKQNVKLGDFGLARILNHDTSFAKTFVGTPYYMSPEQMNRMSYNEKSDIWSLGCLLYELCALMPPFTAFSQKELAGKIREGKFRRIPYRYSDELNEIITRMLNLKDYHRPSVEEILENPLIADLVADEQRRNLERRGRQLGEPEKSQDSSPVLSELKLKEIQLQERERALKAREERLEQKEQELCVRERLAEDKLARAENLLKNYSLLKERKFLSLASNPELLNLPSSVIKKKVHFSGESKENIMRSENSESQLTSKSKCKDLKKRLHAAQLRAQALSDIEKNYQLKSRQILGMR
Sequence of Dual specificity mitogen-activated protein kinase kinase 6 (Homo sapiens) (P52564 whole entry): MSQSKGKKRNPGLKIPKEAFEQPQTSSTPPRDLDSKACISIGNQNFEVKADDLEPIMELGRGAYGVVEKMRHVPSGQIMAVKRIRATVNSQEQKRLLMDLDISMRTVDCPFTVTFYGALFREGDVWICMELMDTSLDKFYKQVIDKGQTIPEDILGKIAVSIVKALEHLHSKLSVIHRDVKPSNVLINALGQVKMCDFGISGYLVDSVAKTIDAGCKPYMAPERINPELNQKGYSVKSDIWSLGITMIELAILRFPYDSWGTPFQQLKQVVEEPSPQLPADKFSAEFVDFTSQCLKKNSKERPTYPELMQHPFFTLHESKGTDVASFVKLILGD
Sequence of Receptor-type tyrosine-protein kinase FLT3 (Homo sapiens) (P36888 whole entry): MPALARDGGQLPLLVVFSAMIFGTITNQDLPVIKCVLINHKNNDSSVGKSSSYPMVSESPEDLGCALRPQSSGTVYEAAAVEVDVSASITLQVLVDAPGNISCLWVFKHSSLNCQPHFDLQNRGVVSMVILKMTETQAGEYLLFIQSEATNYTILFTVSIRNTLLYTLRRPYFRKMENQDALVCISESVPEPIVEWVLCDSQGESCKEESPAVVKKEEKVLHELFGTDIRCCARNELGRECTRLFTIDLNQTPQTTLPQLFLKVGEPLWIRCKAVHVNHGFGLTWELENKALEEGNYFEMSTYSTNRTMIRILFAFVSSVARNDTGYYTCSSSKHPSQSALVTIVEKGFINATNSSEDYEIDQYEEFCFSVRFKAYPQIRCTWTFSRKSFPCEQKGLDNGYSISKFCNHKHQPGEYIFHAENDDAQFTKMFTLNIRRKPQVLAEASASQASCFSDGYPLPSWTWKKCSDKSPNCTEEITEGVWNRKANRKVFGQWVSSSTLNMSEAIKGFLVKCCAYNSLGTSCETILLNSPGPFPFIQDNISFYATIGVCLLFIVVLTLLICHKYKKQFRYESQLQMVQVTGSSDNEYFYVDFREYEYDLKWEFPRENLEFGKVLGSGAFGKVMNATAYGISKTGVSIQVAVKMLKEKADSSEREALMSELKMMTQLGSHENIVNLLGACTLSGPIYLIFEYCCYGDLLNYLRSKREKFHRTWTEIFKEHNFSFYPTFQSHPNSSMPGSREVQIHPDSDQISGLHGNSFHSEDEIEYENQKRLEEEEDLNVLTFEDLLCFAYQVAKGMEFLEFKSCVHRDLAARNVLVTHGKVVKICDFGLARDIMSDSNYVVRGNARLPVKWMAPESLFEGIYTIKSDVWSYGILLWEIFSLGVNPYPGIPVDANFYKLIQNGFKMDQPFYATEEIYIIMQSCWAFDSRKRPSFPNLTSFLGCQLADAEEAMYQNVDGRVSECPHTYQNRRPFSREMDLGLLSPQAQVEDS
Sequence of Inhibitor of nuclear factor kappa-B kinase subunit alpha (Homo sapiens) (O15111 whole entry): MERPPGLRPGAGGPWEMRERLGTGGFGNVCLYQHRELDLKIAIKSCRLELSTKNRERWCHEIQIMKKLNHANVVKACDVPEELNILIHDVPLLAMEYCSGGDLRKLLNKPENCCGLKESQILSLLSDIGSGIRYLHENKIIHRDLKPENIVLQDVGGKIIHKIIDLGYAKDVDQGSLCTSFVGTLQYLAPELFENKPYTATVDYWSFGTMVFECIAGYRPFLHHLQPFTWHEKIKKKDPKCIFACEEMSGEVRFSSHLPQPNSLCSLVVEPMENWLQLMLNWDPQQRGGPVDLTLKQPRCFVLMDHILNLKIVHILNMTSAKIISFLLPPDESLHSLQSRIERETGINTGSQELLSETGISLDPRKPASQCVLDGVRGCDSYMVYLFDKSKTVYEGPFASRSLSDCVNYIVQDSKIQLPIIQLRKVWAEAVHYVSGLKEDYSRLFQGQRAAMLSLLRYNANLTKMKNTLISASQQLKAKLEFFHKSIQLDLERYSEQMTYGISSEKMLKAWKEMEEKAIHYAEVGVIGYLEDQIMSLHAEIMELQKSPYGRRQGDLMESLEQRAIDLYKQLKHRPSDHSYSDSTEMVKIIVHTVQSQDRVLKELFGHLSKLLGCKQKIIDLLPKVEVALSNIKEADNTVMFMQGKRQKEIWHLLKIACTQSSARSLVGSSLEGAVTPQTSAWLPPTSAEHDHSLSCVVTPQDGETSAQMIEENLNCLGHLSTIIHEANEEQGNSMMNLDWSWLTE
Sequence of Mitogen-activated protein kinase 1 (Homo sapiens) (P28482 whole entry): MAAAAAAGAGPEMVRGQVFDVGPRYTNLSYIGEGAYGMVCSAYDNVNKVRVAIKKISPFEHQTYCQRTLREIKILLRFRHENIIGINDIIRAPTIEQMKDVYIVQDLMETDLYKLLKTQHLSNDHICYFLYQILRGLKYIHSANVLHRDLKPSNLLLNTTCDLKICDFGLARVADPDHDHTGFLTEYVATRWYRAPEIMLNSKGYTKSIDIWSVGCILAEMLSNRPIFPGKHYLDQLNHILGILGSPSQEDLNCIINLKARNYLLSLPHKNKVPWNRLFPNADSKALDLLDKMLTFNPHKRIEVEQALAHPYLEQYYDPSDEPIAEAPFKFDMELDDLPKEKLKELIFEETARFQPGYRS
Sequence of Ephrin type-B receptor 4 (Homo sapiens) (P54760 whole entry): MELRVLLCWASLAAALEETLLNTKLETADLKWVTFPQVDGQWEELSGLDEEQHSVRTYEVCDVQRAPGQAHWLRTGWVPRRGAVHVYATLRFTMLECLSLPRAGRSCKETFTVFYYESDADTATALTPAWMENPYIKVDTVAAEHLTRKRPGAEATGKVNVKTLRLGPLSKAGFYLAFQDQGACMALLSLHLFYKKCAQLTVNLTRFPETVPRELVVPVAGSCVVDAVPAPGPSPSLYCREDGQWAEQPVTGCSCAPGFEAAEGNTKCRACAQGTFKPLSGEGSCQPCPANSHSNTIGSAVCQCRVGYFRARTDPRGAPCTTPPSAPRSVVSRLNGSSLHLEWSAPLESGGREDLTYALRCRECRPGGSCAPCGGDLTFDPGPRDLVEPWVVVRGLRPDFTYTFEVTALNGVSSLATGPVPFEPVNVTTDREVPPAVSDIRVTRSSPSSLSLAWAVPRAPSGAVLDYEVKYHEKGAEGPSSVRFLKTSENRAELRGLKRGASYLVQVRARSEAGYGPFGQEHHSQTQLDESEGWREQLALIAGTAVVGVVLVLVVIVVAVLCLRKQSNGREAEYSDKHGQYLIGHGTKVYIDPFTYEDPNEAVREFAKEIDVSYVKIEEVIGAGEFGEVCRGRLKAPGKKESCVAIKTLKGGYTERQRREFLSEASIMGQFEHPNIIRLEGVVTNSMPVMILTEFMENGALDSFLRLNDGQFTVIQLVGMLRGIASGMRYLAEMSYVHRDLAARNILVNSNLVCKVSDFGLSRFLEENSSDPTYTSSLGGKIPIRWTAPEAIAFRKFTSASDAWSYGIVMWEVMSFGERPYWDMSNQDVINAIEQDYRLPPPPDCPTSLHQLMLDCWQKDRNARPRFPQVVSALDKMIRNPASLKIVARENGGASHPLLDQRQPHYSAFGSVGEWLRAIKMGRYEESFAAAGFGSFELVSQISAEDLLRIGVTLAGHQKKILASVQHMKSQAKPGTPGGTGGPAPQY

SMILES: Cc1cn(-c2ccc(Oc3ccc(/C=C4\C(=O)Nc5ccc(Cl)cc54)cc3)cc2)cn1
Activity (H4 [26]): Toxic
IC50 (Gamma-secretase): 5.4 µM

SMILES: O=C1Nc2ccc(Cl)cc2/C1=C/c1cc(Br)c(O)c(Br)c1
Activity (H4 [27]): Non-toxic
IC50 (Gamma-secretase): 15 µM

SMILES: O=C1Nc2ccc(Cl)cc2/C1=C/c1ccc(O)cc1
Activity (H4 [27]): Non-toxic
IC50 (Gamma-secretase): 47.6 µM

SMILES: CN(C)c1ccc(/N=N/c2ccc(/C=C3\C(=O)Nc4ccccc43)cc2)cc1
Activity (H4 [28]): Non-toxic
IC50 (Gamma-secretase): > 80 µM

SMILES: N#Cc1cccc(COc2ccc(/C=C3\C(=O)Nc4ccc(Cl)cc43)cc2)c1
Activity (H4 [27]): Non-toxic
IC50 (Gamma-secretase): > 40 µM

SMILES: O=C1Nc2ccc(Cl)cc2/C1=C/c1ccc(OCCN2CCOCC2)cc1
Activity (H4 [27]): Non-toxic
IC50 (Gamma-secretase): 11.3 µM

SMILES: N#Cc1ccc(COc2ccc(/C=C3\C(=O)Nc4ccc(Cl)cc43)cc2)cc1
Activity (H4 [27]): Non-toxic
IC50 (Gamma-secretase): 27.3 µM

SMILES: Cn1c2ccccc2c2cc(/C=C3\C(=O)Nc4ccc(Cl)cc43)ccc21
Activity (H4 [28]): Non-toxic
IC50 (Gamma-secretase): 19.8 µM

SMILES: COc1cc(/C=C2\C(=O)Nc3ccc(Cl)cc32)ccc1S(C)(=O)=O
IC50 (Gamma-secretase): 7.3 µM
Activity (H4 [29]): Toxic

SMILES: COC(=O)c1ccc(COc2ccc(/C=C3\C(=O)Nc4ccc(Cl)cc43)cc2)cc1
Activity (H4 [27]): Non-toxic
IC50 (Gamma-secretase): 38.8 µM

SMILES: COc1cc(/C=C2\C(=O)Nc3ccc(Cl)cc32)ccc1OCCCC#N
IC50 (Gamma-secretase): > 160 µM
Activity (H4 [30]): Non-toxic

SMILES: COc1cc(/C=C2\C(=O)Nc3ccc(Cl)cc32)ccc1-n1cnc(C)c1
Activity (H4 [28]): Toxic
IC50 (Gamma-secretase): 6.7 µM

SMILES: Cn1c2ccccc2c2cc(/C=C3\C(=O)Nc4ccccc43)ccc21
Activity (H4 [28]): Toxic
IC50 (Gamma-secretase): 27.6 µM

SMILES: O=C1Nc2ccc(Cl)cc2/C1=C/c1ccc(OCCCc2nnn[nH]2)cc1
Activity (H4 [27]): Toxic
IC50 (Gamma-secretase): 17.7 µM

SMILES: CCN(CC)CCOc1ccc(/C=C2\C(=O)Nc3ccc(Cl)cc32)cc1OC
Activity (H4 [27]): Toxic
IC50 (Gamma-secretase): 11.5 µM

Continued, in another order:

Activity [1]: 100%
Activity [2]: 99.6%
Activity [3]: 101%
Activity (Homo sapiens): 98.7%
Activity [4]: 100%
Activity [5]: 96%
Activity [6]: 93.5%
Activity [7]: 97.2%
Activity [8]: 99.4%
Activity [9]: 104%
Activity [10]: 107%
Activity [11]: 102%
Activity [12]: 99.6%
Activity [13]: 104%
Activity [14]: 101%
Activity [15]: 92.9%
Activity [16]: 95.8%
IC50 (Gamma-secretase): 17.7 µM
Activity [17]: 67.3%
Activity [18]: 107%
Activity [19]: 101%
Activity [21]: 102%
Activity [22]: 97%
Activity [23]: 101%
Activity [24]: 14.7%
Activity [25]: 104%
SMILES: CCN(CC)CCOc1ccc(/C=C2\C(=O)Nc3ccc(Cl)cc32)cc1
Activity (Danio rerio): Toxic
Ratio IC50 (H4 [20]): 1000

IC50 (Gamma-secretase): 11.5 µM
SMILES: COc1cc(/C=C2\C(=O)Nc3ccc(Cl)cc32)ccc1OCCN(C)C
Activity (H4 [27]): Toxic

IC50 (Gamma-secretase): > 40 µM
SMILES: CCCCOc1ccc(/C=C2\C(=O)Nc3ccc(Cl)cc32)cc1
Activity (H4 [27]): Non-toxic

IC50 (Gamma-secretase): 10 µM
SMILES: COc1cc(OCCN(C)C)ccc1/C=C1\C(=O)Nc2ccc(Cl)cc21
Activity (H4 [27]): Non-toxic

IC50 (Gamma-secretase): > 40 µM
SMILES: COc1ccc(/C=C2\C(=O)Nc3ccc(Cl)cc32)cc1
Activity (H4 [27]): Non-toxic

IC50 (Gamma-secretase): > 40 µM
SMILES: N#CCCCOc1ccc(/C=C2\C(=O)Nc3ccc(Cl)cc32)cc1
Activity (H4 [27]): Toxic

IC50 (Gamma-secretase): 7.6 µM
SMILES: CN(C)CCOc1ccc(/C=C2\C(=O)Nc3ccc(Cl)cc32)cc1
Activity (H4 [27]): Non-toxic

IC50 (Gamma-secretase): 4.7 µM
SMILES: O=C1Nc2ccc(Cl)cc2/C1=C/c1ccc(OCCCCl)cc1
Activity (H4 [27]): Toxic
